Experimental data from paper PMC11210309 (Science Advances, 2021).

Key:
[1] = Apical-to-basolateral permeability; conditions: human
[2] = Apical-to-basolateral permeability; conditions: human, Caco-2
hIECs = assay: qPCR of intestinal marker genes in compound-treated hIECs; type: cell-based, human; conditions: compound-treated hIECs in 2D culture (Fig. 1C)
β-catenin = assay: Western blot of β-catenin during hIEC differentiation; type: cell-based, human; conditions: differentiation of hIEC progenitors, 2 μM Wnt-C59 (Fig. 1F)
How it was run: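 hIEC progenitors are kept on 1% Matrigel in DMEM/F12 with EGF, R-spondin1 and insulin. They are seeded at 1.34 × 10^5 cells/cm2 on 1% Matrigel-coated Transwell inserts with 10 μM Y-27632 until near confluence. They are then switched to DMEM/F12 with EGF (100 ng/ml), 2 μM Wnt-C59, 1 mM VPA, 2% FBS, 2% B27, 1% N2, 2 mM l-glutamine, 1% NEAA and 15 mM Hepes.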

Notch signaling = assay: Western blot of cleaved NOTCH1 and HES1 during hIEC differentiation; type: cell-based, human; conditions: single treatment with VPA, 1 mM (Fig. 1F)

Molecule	Papp A→B at 2 h [1] [×10⁻⁶ cm/s]	Papp A→B at 2 h [2] [×10⁻⁶ cm/s]	also measured
O=C(O)Cc1ccccc1Nc1c(Cl)cccc1Cl [diclofenac]	12.5 ± 2.65	36.4 ± 1.13	
CC[C@H]1OC(=O)[C@H](C)[C@@H](O[C@H]2C[C@@](C)(OC)[C@@H](O)[C@H](C)O2)[C@H](C)[C@@H](O[C@@H]2O[C@H](C)C[C@H](N(C)C)[C@H]2O)[C@](C)(O)C[C@@H](C)C(=O)[C@H](C)[C@@H](O)[C@]1(C)O [erythromycin]	4.95 ± 0.14	< 0.3	
Insulin: acts in the intestinal epithelium via the insulin receptor; component of hIEC medium 1			Differentiation into absorptive cells (VIL1 and ANPEP expression) (hIECs): specifically increased
COCCc1ccc(OCC(O)CNC(C)C)cc1 (centres unmarked) [metoprolol]	13.8 ± 0.74	35.5 ± 1	
CNC(=C[N+](=O)[O-])NCCSCc1ccc(CN(C)C)o1 [ranitidine]	11.6 ± 0.92	1.16 ± 0.09	
Cc1cc(-c2ccc(CC(=O)Nc3ccc(-c4cccnc4)cc3)cc2)ccn1 [WNT C-59]			Expression of β-catenin (β-catenin): specifically inhibited
CCCC(CCC)C(=O)O [VPA, valproic acid]			Notch signaling (cleaved NOTCH1 and HES1) (Notch signaling): notable enhancement
CC(C)NCC(O)COc1cccc2ccccc12 (centres unmarked) [propranolol]	13.1 ± 1.25	29.1 ± 0.97	
R-spondin 1: an agonist of Wnt signaling (protein, UniProt Q2MKA7 21-263, looked up) R-spondin-1: SRGIKGKRQRRISAEGSQACAKGCELCSEVNGCLKCSPKLFILLERNDIRQVGVCLPSCPPGYFDARNPDMNKCIKCKIEHCEACFSHNFCTKCKEGLYLHKGRCYPACPEGSSAANGTMECSSPAQCEMSEWSPWGPCSKKQQLCGFRRGSEERTRRVLHAPVGDHAACSDTKETRRCTVRRVPCPEGQKRRKGGQGRRENANRNLARKESKEAGAGSRRRKGQQQQQQQGTVGPLTSAGPA			Expression of markers of major intestinal cell types (ISCs, enterocytes, secretory lineage cells) (hIECs): induced
